In ChEMBL document CHEMBL1131320, “Role of the C(6)-hydroxy group in bicyclomycin: synthesis, structure, and chemical, biochemical, and biological properties” (1998):
Converted amounts (≈) assume the structure as drawn.

Columns and labels:
Escherichia coli [1] = assay: The compound was tested for the % inhibition of transcription termination (TT) activity in Escherichia coli-rho at 100 uM; type: functional
Outline: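 Rho-dependent transcription termination (Platt method), at pH 7.9 with [α-³²P]UTP label and purified E. coli rho. Percent termination is read at 100 µM.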

Escherichia coli [2] = assay: The compound was tested for minimum inhibitory concentration (MIC) against Escherichia coli W3350 cells; type: functional
Outline: (§1)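 Filter-disk assay; MIC taken as the average minimum inhibitory concentration from duplicate tests.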

[3] = target: Transcription termination factor rho (Escherichia coli) (UniProt P0AG30); assay: The compound was tested for the concentration to inhibit 50% of ATPase activity
Escherichia coli [4] = assay: The compound was tested for the concentration to inhibit 50% of transcription termination activity in Escherichia coli-rho and is expressed in I50.; type: functional
Outline: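 Rho-dependent transcription termination following Platt and co-workers, at pH 7.9 with [α-³²P]UTP and rho purified from E. coli AR120/p39-AS. I50 is the average 50% inhibition concentration from duplicate tests.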

[5] = target: Transcription termination factor rho (Escherichia coli) (UniProt P0AG30); assay: The compound was tested for the % inhibition of rho poly(C)-stimulated ATPase activity at 400 uM
Escherichia coli [6] = assay: The compound was tested for the % inhibition of rho poly(C)-stimulated ATPase activity at 400 uM; type: functional
Outline: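 Poly(C)-dependent ATPase of purified E. coli rho (AR120/p39-AS overexpression, Lowry-quantified), run at pH 7.9 with [γ-³²P]ATP. Percent inhibition is read at 400 µM alongside a concurrently run parent-antibiotic reference.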

Escherichia coli [7] = assay: The compound was tested for minimum inhibitory concentration (MIC) against Escherichia coli W3350 cells.; type: functional; outline: as §1

Sequence of Transcription termination factor rho (Escherichia coli) (P0AG30 whole entry, looked up): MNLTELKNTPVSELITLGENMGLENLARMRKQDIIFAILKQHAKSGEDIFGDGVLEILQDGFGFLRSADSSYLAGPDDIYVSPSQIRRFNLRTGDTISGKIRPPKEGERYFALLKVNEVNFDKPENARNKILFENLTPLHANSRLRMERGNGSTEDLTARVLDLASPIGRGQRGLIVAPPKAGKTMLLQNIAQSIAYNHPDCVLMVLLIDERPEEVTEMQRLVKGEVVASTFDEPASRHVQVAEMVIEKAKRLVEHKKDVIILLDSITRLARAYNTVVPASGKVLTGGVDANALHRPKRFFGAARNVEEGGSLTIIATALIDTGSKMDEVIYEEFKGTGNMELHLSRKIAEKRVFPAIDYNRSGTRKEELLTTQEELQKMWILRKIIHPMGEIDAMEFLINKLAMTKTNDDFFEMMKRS

**Q.** What does the source list for `C=C1CCOC2([C@@H](O)[C@@](C)(O)CO)NC(=O)[C@@]1(NO)NC2=O`?
**A.** inhibition at 100 µM (Escherichia coli [1]): 22%; MIC (Escherichia coli [2]; read-out: MIC): > 32 µg/mL; I50 [3]: > 400; I50 (Escherichia coli [4]): > 100 µM; inhibition [5]: 45%

**Q.** Which inhibition at 100 µM (Escherichia coli [1]) does the source give for `C=C1CCOC2([C@@H](O)[C@@](C)(O)CO)NC(=O)[C@@]1(O)NC2=O` here?
**A.** The inhibition at 100 µM was 100%.

**Q.** And the MIC (Escherichia coli [2])?
**A.** Its MIC is 250 µg/mL (≈ 827 µM).

**Q.** What about the I50 (Escherichia coli [4]) of the same compound?
**A.** Its I50 is 5 µM.

**Q.** How did the inhibition at 100 µM (Escherichia coli [1]) turn out when `C=C1CCOC2([C@@H](O)[C@@](C)(O)CO)NC(=O)[C@@]1(N(C)OC)NC2=O` was run?
**A.** The inhibition at 100 µM was 0%.

**Q.** What about the MIC (Escherichia coli [2]; read-out: MIC) of the same compound?
**A.** Its MIC is greater than 32 µg/mL.

**Q.** What about the I50 [3] of the same compound?
**A.** Its I50 is greater than 400.

**Q.** What about the I50 (Escherichia coli [4]) of the same compound?
**A.** Its I50 is greater than 100 µM.

**Q.** And the inhibition [5]?
**A.** Its inhibition is 7%.

**Q.** How did the inhibition at 100 µM (Escherichia coli [1]) turn out when `C=C1CCOC2([C@@H](O)[C@@](C)(O)CO)NC(=O)[C@@]1(NC)NC2=O` was run?
**A.** The inhibition at 100 µM was 2%.

**Q.** What about the MIC (Escherichia coli [2]; read-out: MIC) of the same compound?
**A.** Its MIC is greater than 32 µg/mL.

**Q.** What about the I50 [3] of the same compound?
**A.** The I50 was greater than 400.

**Q.** What about the I50 (Escherichia coli [4]) of the same compound?
**A.** Its I50 is greater than 100 µM.

**Q.** And the inhibition [5]?
**A.** Its inhibition is 3%.

**Q.** `C=C1CCOC2([C@@H](O)[C@@](C)(O)CO)NC(=O)[C@@]1(S)NC2=O` was tested. Which inhibition at 100 µM (Escherichia coli [1]) did it give?
**A.** The inhibition at 100 µM was 8%.

**Q.** What about the MIC (Escherichia coli [2]; read-out: MIC) of the same compound?
**A.** The MIC was greater than 32 µg/mL.

**Q.** What about the I50 [3] of the same compound?
**A.** The I50 was greater than 400.

**Q.** And the I50 (Escherichia coli [4])?
**A.** Its I50 is greater than 100 µM.

**Q.** And the inhibition [5]?
**A.** The inhibition was 28%.

**Q.** How did the inhibition at 100 µM (Escherichia coli [1]) turn out when `C=C1CCOC2([C@@H](O)[C@@](C)(O)CO)NC(=O)[C@@]1(NOC)NC2=O` was run?
**A.** The inhibition at 100 µM was 0%.

**Q.** What about the MIC (Escherichia coli [2]; read-out: MIC) of the same compound?
**A.** Its MIC is greater than 32 µg/mL.

**Q.** And the I50 [3]?
**A.** The I50 was greater than 400.

**Q.** What about the I50 (Escherichia coli [4]) of the same compound?
**A.** The I50 was greater than 100 µM.

**Q.** What about the inhibition [5] of the same compound?
**A.** Its inhibition is 13%.

**Q.** What does the source list for `C=C1CCOC2([C@@H](O)[C@@](C)(O)CO)NC(=O)[C@@]1(N)NC2=O`?
**A.** inhibition at 400 µM (Escherichia coli [6]): 17%; inhibition at 100 µM (Escherichia coli [1]): 5%; I50 [3]: > 400; I50 (Escherichia coli [4]): > 100 µM; MIC (Escherichia coli [7]): > 32 µg/mL

**Q.** How did the inhibition at 100 µM (Escherichia coli [1]) turn out when `C=C1CCOC2([C@@H](O)[C@@](C)(O)CO)NC(=O)[C@@]1(NC(C)=O)NC2=O` was run?
**A.** Its inhibition at 100 µM is 1%.

**Q.** And the MIC (Escherichia coli [2]; read-out: MIC)?
**A.** Its MIC is greater than 32 µg/mL.

**Q.** And the I50 [3]?
**A.** Its I50 is greater than 400.

**Q.** What about the I50 (Escherichia coli [4]) of the same compound?
**A.** Its I50 is greater than 100 µM.

**Q.** What about the inhibition [5] of the same compound?
**A.** The inhibition was 15%.

**Q.** `C=C1CCOC2([C@@H](O)[C@@](C)(O)CO)NC(=O)[C@@]1(N(C)O)NC2=O` was tested. Which inhibition at 100 µM (Escherichia coli [1]) did it give?
**A.** Its inhibition at 100 µM is 0%.

**Q.** What about the MIC (Escherichia coli [2]; read-out: MIC) of the same compound?
**A.** The MIC was greater than 32 µg/mL.

**Q.** And the I50 [3]?
**A.** The I50 was greater than 400.

**Q.** What about the I50 (Escherichia coli [4]) of the same compound?
**A.** The I50 was greater than 100 µM.

**Q.** And the inhibition [5]?
**A.** The inhibition was 16%.

**Q.** Which inhibition at 100 µM (Escherichia coli [1]) does the source give for `C=C1CCOC2([C@@H](O)[C@@](C)(O)CO)NC(=O)[C@@]1(N(C)C)NC2=O` here?
**A.** Its inhibition at 100 µM is 1%.

**Q.** And the I50 [3]?
**A.** The I50 was greater than 400.

**Q.** What about the I50 (Escherichia coli [4]) of the same compound?
**A.** The I50 was greater than 100 µM.

**Q.** And the inhibition [5]?
**A.** Its inhibition is 1%.

**Q.** What about the MIC (Escherichia coli [7]) of the same compound?
**A.** Its MIC is greater than 32 µg/mL.
